{"data": "Assay results collected from several papers", "read-out": "binding", "CREBBP bromodomain": "CREB-binding protein, bromodomain (CREBBP, Homo sapiens, UniProt Q92793)", "tspO A138F": "tspO (Cereibacter sphaeroides, UniProt Q9RFC8, A138F)", "PIK3CG": "Phosphatidylinositol 4,5-bisphosphate 3-kinase catalytic subunit gamma isoform (PIK3CG, Homo sapiens, UniProt P48736)", "note": "Protocols differ between the studies behind these lines."}
{"SMILES": "CCCc1cc(N=Nc2cc(S(=O)(=O)O)c(C)cc2C)ccc1O", "target": "CREBBP bromodomain", "method": "fluorescence", "Kd": "97000 nM"}
{"SMILES": "Cn1nnc2ccc(NC(=O)c3cccc(C(=O)O)c3)cc21", "target": "CREBBP bromodomain", "method": "competition with immobilised ligand", "Kd": "17000 nM"}
{"SMILES": "C=CC1=C(C)C2=Cc3c(C=C)c(C)c4[n]3[Fe]([Cl])[n]3c(c(C)c(CCC(=O)O)c3=CC3=NC(=C4)C(C)=C3CCC(=O)O)=CC1=N2", "target": "tspO A138F", "method": "fluorescence", "Kd": "700 nM"}
{"SMILES": "CC1=C(/C=C/C(C)=C/C=C/C(C)=C/C=O)C(C)(C)CCC1", "target": "Cellular retinoic acid-binding protein 2 (CRABP2, Homo sapiens, UniProt P29373, L122E/R133K)", "method": "fluorescence", "Kd": "104 nM"}
{"SMILES": "CC(C)=CCc1c(O)ccc(C(=O)/C=C/c2ccc(O)cc2)c1O", "target": "Dihydroorotate dehydrogenase (quinone), mitochondrial (DHODH, Homo sapiens, UniProt Q02127)", "method": "ITC", "Kd": "1330 nM"}
{"SMILES": "CCC(=O)N1CCC(C(=O)NCC(=O)N2CCN(c3nc(-c4cnc(N)nc4C(F)F)nc(N4CCOCC4)n3)CC2)CC1", "target": "PIK3CG", "method": "competition with immobilised ligand", "Kd": "1.3 nM"}
{"SMILES": "C=CC1=C(C)c2cc3[nH]c(cc4nc(cc5[nH]c(cc1n2)c(C)c5CCC(=O)O)C(CCC(=O)O)=C4C)c(C)c3C=C", "target": "tspO A138F", "method": "fluorescence", "Kd": "700 nM"}
{"SMILES": "Cc1cc(/N=N/c2ccc(S(=O)(=O)O)cc2)ccc1O", "target": "CREBBP bromodomain", "method": "fluorescence", "Kd": "76000 nM"}
{"SMILES": "Cc1cc2c(NC(=O)c3cccc(C(=O)O)c3)cccc2nn1", "target": "CREBBP bromodomain", "method": "competition with immobilised ligand", "Kd": "1100 nM"}
{"SMILES": "CO[C@H]1[C@H](O)[C@@H](CO)OC(O)[C@@H]1O (stereo partly drawn)", "target": "Nucleolar RNA helicase 2 (Homo sapiens, UniProt Q9NR30)", "method": "MST", "Kd": "3980 nM"}
{"SMILES": "Nc1nc2c(ncn2[C@@H]2O[C@H](COP(=O)(O)OP(=O)(O)O)[C@@H](OP(=O)(O)OP(=O)(O)O)[C@H]2O)c(=O)[nH]1", "target": "gpmA (Escherichia coli, UniProt P62707)", "method": "ITC", "Kd": "52000 nM"}
{"SMILES": "C=CC(=O)N1CCC(C(=O)NCC(=O)N2CCN(c3nc(-c4cnc(N)nc4C(F)F)nc(N4CCOCC4)n3)CC2)CC1", "target": "PIK3CG", "method": "competition with immobilised ligand", "Kd": "1.6 nM"}
